ChEMBL document CHEMBL5370639, “Structure-Based Lead Optimization of Enterovirus D68 2A Protease Inhibitors” (J Med Chem, 2023)

How the values were obtained:
[1] = Cytotoxicity against human RD cells assessed as reduction in cell viability by neutral red staining based CPE assay; assay type: toxicity; details: RD cells
Summary of the method: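 Uninfected RD cells, grown overnight to ~90% confluency, treated with compound under otherwise the same handling as the antiviral assay. Viability by neutral red uptake (66 μg/mL, 2 h, absorbance 540 nm). CC50 from best-fit dose-response curve; mean ± SD of two independent experiments, three repeats each.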

enterovirus D68 [2] = assay: Antiviral activity against enterovirus D68 US/MO/14-18947 infected in human RD cells assessed as reduction in virus induced cytopathic effect by neutral red staining based CPE assay; assay type: functional, organism-based; details: Enterovirus D, US/MO/14-18947, RD
Summary of the method: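 RD cells seeded overnight to ~90% confluency, washed with PBS containing Mg/Ca, infected with virus in DMEM/2% FBS/30 mM MgCl2 for at least 1 h at 33 °C, then compound added. Cells stained with 66 μg/mL neutral red for 2 h; uptake read at 540 nm. EC50 from dose-response fit; mean ± SD of two independent experiments, three repeats each.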

[3] = Inhibition of Enterovirus D68 US/KY/14-18953 2A protease expressed in Escherichia coli BL21(DE3) using Dabcyl-KIRIVNT/GPGEGGE-Edans as substrate incubated for 2 hrs by FRET assay
[4] = Binding affinity to Enterovirus D68 US/KY/14-18953 2A protease expressed in Escherichia coli BL21(DE3) assessed as inhibition constant using Dabcyl-KIRIVNT/GPGEGGE-Edans as substrate incubated for 2 hrs by FRET assay
Summary of the method: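 Progression-curve kinetics: FRET substrate at 40 μM final in 50 mM Tris pH 7.0, 100 mM NaCl, 2 mM DTT, 10% glycerol with varying inhibitor; reaction started by adding 2Apro to 0.4 μM final. Fluorescence (ex 360/40, em 460/40 nm) read every 71 s for 2 h at 30 °C. Curves fitted by the Morrison equation or an earlier-described equation.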

enterovirus D68 [5] = assay: Antiviral activity against enterovirus D68 US/MO/14-18947 infected in human RD cells assessed as reduction in virus plaque formation measured after 3 days by neutral red staining assay; assay type: functional, organism-based; details: Enterovirus D, US/MO/14-18947, RD, 72 h
Summary of the method: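 RD cells infected with virus in DMEM/2% FBS/30 mM MgCl2 for at least 1 h at 33 °C, then given compound under a 1.2% avicel microcrystalline cellulose overlay. Cells stained after 3 days and plaques counted. EC50 from curve fitting; mean ± SD of two repeats.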

Structure (SMILES) | CC50 [1] [nM] | EC50 (enterovirus D68 [2]) [nM] | IC50 [3] [nM] | Ki [4] [nM] | EC50 (enterovirus D68 [5]) [nM]
CCC[C@H](NC(=O)[C@H](CC1CCCCC1)NC(=O)[C@@H](NC(=O)CC12CC3CC(CC(C3)C1)C2)C(C)(C)C)C(=O)C(=O)NC1CC1 | 290 | > 290 | – | – | –
CC(C)(C)[C@H](NC(=O)CC12CC3CC(CC(C3)C1)C2)C(=O)N1C[C@@H]2CCC[C@@H]2[C@H]1C(=O)NC1(C(=O)C(=O)NC2CC2)CCCCC1 | > 150000 | 1010 | 740 | – | –
CC(C)(C)[C@H](NC(=O)CC12CC3CC(CC(C3)C1)C2)C(=O)N1C[C@@H]2CCC[C@@H]2[C@H]1C(=O)N[C@@H](Cc1ccc(F)cc1)C(=O)c1nc2ccccc2s1 | > 150000 | > 30000 | > 20000 | – | –
COC[C@H](NC(=O)[C@@H]1[C@H]2CCC[C@H]2CN1C(=O)[C@@H](NC(=O)CC12CC3CC(CC(C3)C1)C2)C(C)(C)C)C(=O)C(=O)NC1CC1 | 23200 | 2290 | 120 | – | –
CC(C)(C)[C@H](NC(=O)CC12CC3CC(CC(C3)C1)C2)C(=O)N1C[C@@H]2CCC[C@@H]2[C@H]1C(=O)N[C@H](C(=O)C(=O)NC1CC1)c1ccc(F)cc1 | 24100 | 780 | 350 | – | –
CC(C)(C)[C@H](NC(=O)CC12CC3CC(CC(C3)C1)C2)C(=O)N1C[C@@H]2CCC[C@@H]2[C@H]1C(=O)N[C@H](C(=O)C(N)=O)C1CCCCC1 | > 150000 | 140 | 190 | – | –
CC(C)(C)[C@H](NC(=O)CC12CC3CC(CC(C3)C1)C2)C(=O)N1C[C@@H]2CCC[C@@H]2[C@H]1C(=O)N[C@H](C=O)Cc1ccc(F)cc1 | 17300 | 1300 | 1820 | 276 | –
CC(C)(C)[C@H](NC(=O)CC12CC3CC(CC(C3)C1)C2)C(=O)N1C[C@@H]2CCC[C@@H]2[C@H]1C(=O)NC1(C(=O)C(=O)NC2CC2)CCC1 | > 150000 | 3230 | 4810 | – | –
CC(C)(C)[C@H](NC(=O)NC12CC3CC(CC(C3)C1)C2)C(=O)N1C[C@@H]2CCC[C@@H]2[C@H]1C(=O)N[C@@H](Cc1ccc(F)cc1)C(=O)C(=O)NC1CC1 | 21300 | 350 | 160 | – | –
CCC[C@H](NC(=O)[C@@H]1[C@H]2CCC[C@H]2CN1C(=O)[C@@H](NC(=O)CC1CCCCC1)C(C)(C)C)C(=O)C(=O)NC1CC1 | > 150000 | 380 | 90 | – | –
CC(C)(C)[C@H](NC(=O)CC12CC3CC(CC(C3)C1)C2)C(=O)N1C[C@@H]2CCC[C@@H]2[C@H]1C(=O)N[C@@H](Cc1ccc(F)cc1)C(=O)C(=O)NC1CC1 | 14100 | 190 | 150 | – | –
CCC[C@H](NC(=O)[C@@H]1[C@H]2CCC[C@H]2CN1C(=O)[C@@H](NC(=O)CC12CC3CC(CC(O)(C3)C1)C2)C(C)(C)C)C(=O)C(=O)NC1CC1 | > 150000 | 1850 | 400 | – | –
CCC[C@H](NC(=O)[C@@H]1[C@H]2CCC[C@H]2CN1C(=O)[C@@H](NC(=O)/C=C/c1ccccc1)C(C)(C)C)C(=O)C(=O)NC1CC1 | > 150000 | 3990 | 760 | – | –
CCC[C@H](NC(=O)[C@@H]1[C@H]2CCC[C@H]2CN1C(=O)[C@@H](NC(=O)Cc1ccccc1)C(C)(C)C)C(=O)C(=O)NC1CC1 | > 150000 | 1970 | 250 | – | –
CC(C)(C)[C@H](NC(=O)CC12CC3CC(CC(C3)C1)C2)C(=O)N1C[C@@H]2CCC[C@@H]2[C@H]1C(=O)N[C@@H](Cc1c[nH]c2ccccc12)C(=O)C(=O)NC1CC1 | > 150000 | 280 | 180 | – | –
CCC(C)[C@H](NC(=O)[C@@H]1[C@H]2CCC[C@H]2CN1C(=O)[C@@H](NC(=O)CC12CC3CC(CC(C3)C1)C2)C(C)(C)C)C(=O)C(=O)NC1CC1 (stereo not given in full) | > 150000 | 160 | 150 | – | 13.5
CC(C)(C)[C@H](NC(=O)[C@@H]1[C@H]2CCC[C@H]2CN1C(=O)[C@@H](NC(=O)CC12CC3CC(CC(C3)C1)C2)C(C)(C)C)C(=O)C(=O)NC1CC1 | > 150000 | > 30000 | > 20000 | – | –
CC(C)(C)[C@H](NC(=O)CC12CC3CC(CC(C3)C1)C2)C(=O)N1C[C@@H]2CCC[C@@H]2[C@H]1C(=O)N[C@@H](Cc1ccsc1)C(=O)C(=O)NC1CC1 | 28200 | 240 | 120 | – | –
